{"data": "Measured values of several laboratories", "cell line": "MCF7", "read-out": "cell growth or viability", "note": "Compare with care: the assays were run in different laboratories."}
{"SMILES": "C[C@H](N)C(=O)Nc1ccccc1/N=c1\\cc(-c2ccc3c(c2)OCO3)oc2ccccc12", "technique": "CCK-8", "tested at": "1 µM", "measurement": "inhibition", "value": "8.48%"}
{"SMILES": "COc1cccc2c1C(=O)c1c(O)c3c(c(O)c1C2=O)C[C@@](O)(C(=O)CO)C[C@@H]3O[C@H]1C[C@H](N)[C@H](O)[C@H](C)O1", "technique": "MTT", "time": "24 h", "measurement": "IC50", "value": "18.4 µM"}
{"SMILES": "COc1ccc(NC(=O)Nc2cccc(-c3cn(Cc4ccc(Cl)cc4)nn3)c2)cc1", "technique": "CCK-8", "tested at": "50 µM", "time": "48 h", "measurement": "viability", "value": "100%"}
{"SMILES": "COc1cc(C=NNC(=O)c2nc3ccccc3s2)ccc1OS(C)(=O)=O", "technique": "MTT", "tested at": "100 µM", "time": "48 h", "measurement": "cell death", "value": "49.1%"}
{"SMILES": "O=C(Nc1ccc(Cl)cc1)Nc1cccc(-c2cn(Cc3cccc(Cl)c3)nn2)c1", "technique": "CCK-8", "tested at": "50 µM", "time": "72 h", "measurement": "viability", "value": "70.5%"}
{"SMILES": "NCCC(=O)Nc1ccccc1/N=c1\\cc(-c2ccc3c(c2)OCCO3)oc2cc(F)ccc12", "technique": "CCK-8", "tested at": "1 µM", "measurement": "inhibition", "value": "-1.71%"}
{"SMILES": "COc1ccc(NC(=O)Nc2ccc(-c3cn(Cc4ccc(C)cc4)nn3)cc2)cc1", "technique": "CCK-8", "tested at": "50 µM", "time": "48 h", "measurement": "viability", "value": "81.1%"}
{"SMILES": "CC(C)(C)[C@H](N)C(=O)Nc1ccccc1/N=c1\\cc(-c2ccc3c(c2)OCO3)oc2ccccc12", "technique": "CCK-8", "tested at": "1 µM", "measurement": "inhibition", "value": "21.3%"}
{"SMILES": "O=C(NCc1cn(Cc2ccc(Br)cc2)nn1)Nc1ccccc1Br", "technique": "CCK-8", "tested at": "50 µM", "time": "48 h", "measurement": "viability", "value": "84.7%"}
{"SMILES": "COc1ccc(NC(=O)Nc2cccc(-c3cn(Cc4ccccc4C)nn3)c2)cc1", "technique": "CCK-8", "tested at": "50 µM", "time": "72 h", "measurement": "viability", "value": "72.3%"}
{"SMILES": "O=C(Nc1ccc(-c2cn(Cc3ccc(Cl)cc3)nn2)cc1)Nc1ccccc1Br", "technique": "CCK-8", "tested at": "50 µM", "time": "72 h", "measurement": "viability", "value": "104%"}
{"SMILES": "COc1ccc(NC(=O)NCc2cn(Cc3ccc(C)cc3)nn2)cc1", "technique": "CCK-8", "tested at": "50 µM", "time": "48 h", "measurement": "viability", "value": "97.7%"}
{"SMILES": "O=C(NCc1cn(Cc2ccc(Cl)cc2)nn1)Nc1ccccc1Br", "technique": "CCK-8", "tested at": "50 µM", "time": "72 h", "measurement": "viability", "value": "88.6%"}
{"SMILES": "NCC(=O)Nc1ccccc1/N=c1\\cc(-c2ccc3c(c2)OCO3)oc2c(N)cccc12", "technique": "CCK-8", "tested at": "1 µM", "measurement": "inhibition", "value": "7.42%"}
{"SMILES": "O=C(NCc1cn(Cc2cccc(Cl)c2)nn1)Nc1ccc(Cl)cc1", "technique": "CCK-8", "tested at": "50 µM", "time": "48 h", "measurement": "viability", "value": "82%"}
{"SMILES": "COc1ccc2/c(=N/c3ccccc3NC(=O)CN)cc(-c3ccc4c(c3)OCCO4)oc2c1", "technique": "CCK-8", "tested at": "1 µM", "measurement": "inhibition", "value": "9.77%"}
{"SMILES": "Cc1n[nH]c2ccc3nc(-c4ccc(C(=O)NCCN(C)C)cc4)c4c(c3c12)CCCCC4", "time": "72 h", "measurement": "GI50", "value": "5.25 µM"}
{"SMILES": "COCCC(=O)Nc1ccccc1/N=c1\\cc(-c2ccc3nc(N)oc3c2)oc2ccccc12", "technique": "CCK-8", "tested at": "1 µM", "measurement": "inhibition", "value": "7.99%"}
{"SMILES": "Cc1ccccc1Cn1cc(-c2cccc(NC(=O)Nc3ccc(F)cc3)c2)nn1", "technique": "CCK-8", "tested at": "50 µM", "time": "72 h", "measurement": "viability", "value": "58.8%"}
{"SMILES": "O=C(Nc1ccc(Cl)cc1)Nc1ccc(-c2cn(Cc3ccc(Br)cc3)nn2)cc1", "technique": "CCK-8", "tested at": "50 µM", "time": "72 h", "measurement": "viability", "value": "97.8%"}
{"SMILES": "NCCCCC(=O)Nc1ccccc1/N=c1\\cc(-c2ccc3c(c2)OCO3)oc2ccccc12", "technique": "CCK-8", "tested at": "1 µM", "measurement": "inhibition", "value": "-4.92%"}
{"SMILES": "CCCS(=O)(=O)Oc1ccc(C=NNC(=O)c2nc3ccccc3s2)cc1", "technique": "MTT", "tested at": "100 µM", "time": "48 h", "measurement": "cell death", "value": "46.6%"}
{"SMILES": "COc1ccc(NC(=O)Nc2ccc(-c3cn(Cc4cccc(Cl)c4)nn3)cc2)cc1", "technique": "CCK-8", "tested at": "50 µM", "time": "48 h", "measurement": "viability", "value": "95.4%"}
{"SMILES": "CC(C)(C)c1cc(NC(=O)Nc2ccc(-c3cn4c(n3)sc3cc(OCCN5CCOCC5)ccc34)cc2)no1", "time": "72 h", "measurement": "GI50", "value": "> 10 µM"}
